Measurements as given in ChEMBL document CHEMBL1138502, “Discovery and biological evaluation of novel cyanoguanidine P2X(7) antagonists with analgesic activity in a rat model of neuropathic pain” (J Med Chem, 2009).

Columns and labels:
P2X purinoceptor 7 [1] = biological target: T1, P2X purinoceptor 7 (Homo sapiens, UniProt Q99572); test: Antagonist activity at human cloned P2X7 receptor expressed in HEK293 cells assessed as inhibition of calcium flux by FLIPR assay; format: functional, cell-based
T1 sequence (Q99572 whole entry): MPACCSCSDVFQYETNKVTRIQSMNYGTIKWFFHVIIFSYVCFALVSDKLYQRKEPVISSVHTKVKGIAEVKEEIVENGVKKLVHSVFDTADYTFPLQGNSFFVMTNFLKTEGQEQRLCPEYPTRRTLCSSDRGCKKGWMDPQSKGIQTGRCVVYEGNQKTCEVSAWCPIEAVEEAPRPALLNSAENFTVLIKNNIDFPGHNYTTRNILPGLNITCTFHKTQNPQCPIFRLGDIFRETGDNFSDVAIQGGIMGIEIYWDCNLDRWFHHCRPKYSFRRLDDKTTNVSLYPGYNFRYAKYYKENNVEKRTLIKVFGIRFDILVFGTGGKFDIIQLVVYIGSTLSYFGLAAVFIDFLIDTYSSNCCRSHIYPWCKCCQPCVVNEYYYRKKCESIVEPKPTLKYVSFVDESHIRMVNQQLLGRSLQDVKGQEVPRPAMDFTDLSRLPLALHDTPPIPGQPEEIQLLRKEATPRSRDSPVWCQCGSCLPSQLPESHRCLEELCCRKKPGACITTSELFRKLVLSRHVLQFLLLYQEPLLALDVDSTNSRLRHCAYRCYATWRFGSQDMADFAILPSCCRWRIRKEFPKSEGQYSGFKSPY
How it was run: (§1)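 Calcium influx read on a fluorometric imaging plate reader with Fluo-4 as the calcium-sensing dye. The P2X7 agonist was benzoylbenzoic ATP (BzATP). pIC50 values are the mean of two experiments unless otherwise indicated; some values are the mean of more than two experiments, with standard deviation shown.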

P2X purinoceptor 7 [2] = biological target: T2, P2X purinoceptor 7 (Rattus norvegicus, UniProt Q64663); test: Antagonist activity at rat cloned P2X7 receptor expressed in HEK293 cells assessed as inhibition of calcium flux by FLIPR assay; format: functional, cell-based; how it was run: as §1
T2 sequence (Q64663 whole entry): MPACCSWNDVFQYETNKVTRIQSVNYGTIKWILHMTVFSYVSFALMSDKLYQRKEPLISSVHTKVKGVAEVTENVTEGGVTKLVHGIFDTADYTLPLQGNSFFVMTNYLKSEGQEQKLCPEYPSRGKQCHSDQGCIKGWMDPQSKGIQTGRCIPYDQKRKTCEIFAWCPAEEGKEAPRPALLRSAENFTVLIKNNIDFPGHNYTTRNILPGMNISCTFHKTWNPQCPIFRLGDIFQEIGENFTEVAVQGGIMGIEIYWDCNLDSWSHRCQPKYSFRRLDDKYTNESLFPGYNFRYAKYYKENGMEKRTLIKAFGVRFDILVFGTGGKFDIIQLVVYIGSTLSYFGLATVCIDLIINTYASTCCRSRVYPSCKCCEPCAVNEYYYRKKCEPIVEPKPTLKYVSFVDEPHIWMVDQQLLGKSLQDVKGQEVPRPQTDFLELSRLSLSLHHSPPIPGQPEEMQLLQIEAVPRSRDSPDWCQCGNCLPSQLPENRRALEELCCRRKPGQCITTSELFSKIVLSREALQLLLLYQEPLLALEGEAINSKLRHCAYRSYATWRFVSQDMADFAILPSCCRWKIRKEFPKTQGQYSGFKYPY

[3] = Bioavailability in rat at 10 umol/kg, ip; format: ADME, organism-based; settings: in vivo
Rattus norvegicus = test: Antinociceptive activity in ip dosed rat L5-L6 spinal nerve ligation model of neuropathic pain assessed as reduction in tactile allodynia; format: functional; set-up: Activity: scale not given: the % may be the effect or the level left; settings: for ED50: Rattus norvegicus, Spinal nerve, ip
How it was run: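 Intraperitoneal dosing in rats with L5-L6 spinal nerve ligation (Chung model). Tactile allodynia was measured by von Frey testing. ED50 in µmol/kg and maximum efficacy (%) are the mean of six animals.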

Compound | IC50 (P2X purinoceptor 7 [1]) [nM] | IC50 (P2X purinoceptor 7 [2]) [nM] | bioavailability [3] [%] | Activity (Rattus norvegicus) [%] | ED50 (Rattus norvegicus) [µmol/kg]
O=C(CC12CC3CC(CC(C3)C1)C2)Nc1ccc2[nH]ncc2c1 | 158 | 501 |  |  | 
COc1ccc(C(=O)NC(N=C(NC#N)Nc2ccccc2C)C(C)(C)C)cc1 (stereo unspecified) | 7940 | 2510 |  |  | 
COc1ccc(CCC(=O)NC(N/C(=N/C#N)Nc2ccccc2C)C(C)(C)C)cc1 (stereo unspecified) | 398 | 251 |  |  | 
CC(Cl)(Cl)C(NC(=O)c1ccc(Cl)cc1)NC(=NC#N)Nc1cccnc1Cl (stereo unspecified) | 63.1 | 126 |  |  | 
Cc1ncccc1NC(=NC#N)NC(NC(=O)CCCCc1ccccc1)C(C)(C)C (stereo unspecified) | 63.1 | 50.1 |  |  | 
CC(C)(C)C(N=C(NC#N)Nc1cccc2ncccc12)NC(=O)Cc1ccc2c(c1)OCCO2 (stereo unspecified) | 10 | 10 |  |  | 
CSc1ccc(CC(=O)NC(N=C(NC#N)Nc2ccccc2C)C(C)(C)C)cc1 (stereo unspecified) | 31.6 | 7.94 |  |  | 
CC(C)(C)C(NC(=O)CCCc1cccnc1)N/C(=N/C#N)Nc1cccc2ncccc12 (stereo unspecified) | 100 | 39.8 |  |  | 
CC(C)(C)C(NC(=O)Cc1ccc(C#N)cc1)N/C(=N/C#N)Nc1cccc2ncccc12 (stereo unspecified) | 39.8 | 6.31 |  |  | 
Cc1ccc(CC(=O)NC(NC(=NC#N)Nc2cccnc2C)C(C)(C)C)cc1F (stereo unspecified) | 63.1 | 200 |  |  | 
COc1ncccc1NC(=NC#N)NC(NC(=O)c1ccc(Cl)cc1)C(C)(Cl)Cl (stereo unspecified) | 63.1 | 50.1 |  |  | 
COc1ccc(CCCC(=O)NC(N/C(=N/C#N)Nc2cccnc2C)C(C)(C)C)cc1 (stereo unspecified) | 50.1 | 100 |  |  | 
COc1ccc(NC(=NC#N)NC(NC(=O)c2ccc(Cl)cc2)C(C)(Cl)Cl)c(OC)n1 (stereo unspecified) | 50.1 | 10 |  |  | 
Cc1ccccc1N/C(=N\C#N)NC(NC(=O)Cc1ccc2c(c1)OCO2)C(C)(C)C (stereo unspecified) | 50.1 | 39.8 |  |  | 
CC(C)(C)C(NC(=O)Cc1ccc(Cl)cc1)N/C(=N/C#N)Nc1cccc2ncccc12 (stereo unspecified) | 10 | 6.31 | 66 | 68 | 55
Cc1ccccc1NC(=NC(NC(=O)CCCc1ccccc1)C(C)(C)C)NC#N (stereo unspecified) | 79.4 | 25.1 |  |  | 
COc1ccc(CC(=O)NC(N/C(=N/C#N)Nc2ccccc2C)C(C)(C)C)cc1 (stereo unspecified) | 63.1 | 31.6 |  |  | 
Cc1ncccc1N/C(=N\C#N)NC(NC(=O)Cc1ccc(F)cc1)C(C)(C)C (stereo unspecified) | 100 | 398 | 52 | 0 | > 300

The next lines start with results.

IC50 (P2X purinoceptor 7 [1]) [nM] | IC50 (P2X purinoceptor 7 [2]) [nM] | Compound | bioavailability [3] [%] | Activity (Rattus norvegicus) [%] | ED50 (Rattus norvegicus) [µmol/kg]
5010 | 501 | COc1ccc(CC(=O)NC(NC(=NC#N)Nc2ccccc2C)C(C)(C)C)cc1OC (stereo in doubt; (-)-13) |  |  | 
3160 | 79.4 | COc1ccc(CC(=O)NC(N=C(NC#N)Nc2cccc(F)c2)C(C)(C)C)cc1OC (stereo unspecified) |  |  | 
316 | 100 | COc1ccc(CC(=O)NC(N/C(=N/C#N)Nc2cccc(F)c2F)C(C)(C)C)cc1OC (stereo unspecified) |  |  | 
251 | 31.6 | COc1ccc(CC(=O)NC(N/C(=N/C#N)Nc2cccc3cnccc23)C(C)(C)C)cc1OC (stereo unspecified) |  |  | 
100 | 31.6 | COc1ccc(CC(=O)NC(NC(=NC#N)Nc2c(F)cc(F)cc2F)C(C)(C)C)cc1OC (stereo unspecified) |  |  | 
79.4 | 39.8 | COc1ccc(CC(=O)NC(N/C(=N/C#N)Nc2cccnc2Cl)C(C)(C)C)cc1OC (stereo unspecified) |  |  | 
63.1 | 3.16 | COc1ccc(CC(=O)NC(N=C(NC#N)Nc2cc(C)ccc2C)C(C)(C)C)cc1OC (stereo unspecified) |  |  | 
200 | 12.6 | COc1ccc(CC(=O)NC(N=C(NC#N)Nc2ccccc2F)C(C)(C)C)cc1OC (stereo unspecified) |  |  | 
20 | 31.6 | CSc1ccc(CC(=O)NC(N=C(NC#N)Nc2cccnc2C)C(C)(C)C)cc1 (stereo unspecified) |  |  | 
398 | 316 | COc1ccc(CC(=O)NC(N=C(NC#N)Nc2cc(F)cc(F)c2)C(C)(C)C)cc1OC (stereo unspecified) |  |  | 
63.1 | 12.6 | COc1ccc(CC(=O)NC(NC(=NC#N)Nc2ccccc2C)C(C)(C)C)cc1OC (single isomer, unassigned; (+)) |  |  | 
200 | 316 | COc1ccc(CCC(=O)NC(N=C(NC#N)Nc2ccccc2C)C(C)(C)C)cc1OC (stereo unspecified) |  |  | 
